Values after ≈ are worked out from the molar mass of the structure shown.
Experiments:
Mus musculus [1] = assay: Analgesic activity in Swiss albino mouse assessed as inhibition of acetic acid-induced writhing response at 100 mg/kg, po administered 1 hr before acetic acid challenge after 5 mins; format: functional
Brain = assay: Antioxidant activity against lipid peroxidation in Wister rat brain homogenates assessed as thiobarbituric acid reactive substance formation after 30 mins by spectrophotometer analysis; format: functional, tissue-based; settings: 0.5 h
Outline: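 Whole brain minus cerebellum from overnight-fasted rats of either sex, 200–220 g. Homogenized 10% w/v in 0.15 M KCl and spun at 800 rpm for 10 min. Reaction incubated 37 °C for 30 min, then TBA:TCA (1:1) and BHT added, heated 80 °C for 20 min, cooled, centrifuged, A532 read.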

[2] = Antioxidant activity assessed as hydroxyl radical scavenging activity after 15 mins; format: functional
Outline: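 Deoxyribose degradation mix: 2-deoxy-2-ribose 2.8 mM, KH2PO4–KOH 20 mM pH 7.4, FeCl3, EDTA, H2O2 1.0 mM, ascorbic acid, plus compound in methanol. Incubated 1 h at 37 °C. A 0.5 ml aliquot taken with 1 ml 2.8% TCA and 1 ml 1% TBA, heated 90 °C for 15 min, cooled, A532 read. % inhibition against blank.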

[3] = system: Radical scavenging activity; assay: Antioxidant activity assessed as DPPH radical scavenging activity after 20 to 30 mins; format: functional
Outline: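 Test solution (2 ml at 25, 50, 75, 100, 125) mixed with 2 ml ethanolic DPPH, held in the dark at ambient temperature 20–30 min, then A517 read against an ethanol blank. Tocopherol used as standard. % scavenging = (Acontrol−Atest)/Acontrol×100, run in triplicate. IC50 read graphically from the % scavenging versus concentration plot.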

Mus musculus [4] = assay: Acute toxicity in Swiss albino mouse assessed as mortality up to 1500 mg/kg, po; format: organism-based; set-up: dose 1500 mg/kg, route oral; settings: in vivo
Outline: (§1)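 Swiss albino mice (6–8 weeks, 25–30 g) were dosed orally at 500, 1000 or 1500 mg/kg, following OECD guidelines. Body weight, food and water intake, behavioural patterns and mortality were recorded and compared with a control group.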

Bacillus subtilis = assay: Antimicrobial activity against Bacillus subtilis MTCC 441 at 0.02 ml of 1 mg/ml after 24 hrs by cup plate method; format: functional; settings: MTCC 441, 24 h, read-out: DIZ
Outline: (§2)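 Cup-plate diffusion on Mueller-Hinton/nutrient agar swab-streaked with suspension, 6 mm cups bored. Each compound at 1 mg/ml in DMSO, 0.02 ml per cup; DMSO as solvent control. Amoxicillin for bacteria and fluconazole for fungi at 200 and 500 respectively as references. Incubation 37 °C for 24 h. Inhibition zone diameter in mm, triplicate, mean ± SD.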

Staphylococcus aureus = assay: Antimicrobial activity against Staphylococcus aureus MTCC 96 at 0.02 ml of 1 mg/ml after 24 hrs by cup plate method; format: functional; settings: MTCC 96, 24 h, read-out: DIZ; outline: as §2
Rattus norvegicus = assay: Antiinflammatory activity in Wister rat assessed as inhibition of carrageenan-induced paw edema at 100 mg/kg, po administered 1 hr before carrageenan challenge measured after 3 hrs by plethysmograph analysis; format: functional
Outline: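 Rats of either sex, 150–220 g, food withheld 4 h. Compound or diclofenac sodium 100 mg/kg p.o., or 0.5% sodium CMC at 10 ml/kg as vehicle control, given 1 h before 0.05 ml of 1% carrageenan subplantar into the right hind paw. Paw volume read by water-displacement plethysmograph at 0, 30, 60, 120 and 180 min. % edema inhibition = 100(1−Vt/Vc); n=5, control n=6; ANOVA/Dunnett.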

Aspergillus niger = assay: Antimicrobial activity against Aspergillus niger MTCC 292 at 0.02 ml of 1 mg/ml after 24 hrs by cup plate method; format: functional; settings: MTCC 292, 24 h, read-out: DIZ; outline: as §2
[5] = Cytotoxicity against brine shrimps larvae assessed as mortality after 24 hrs; format: organism-based; settings: artemia, in vivo; read-out: ED50
Outline: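 Shrimp eggs were hatched in filtered artificial sea water (38 g sea salt/L) in a divided tank. Larvae were exposed in vials at several concentrations under a lamp, and survivors were counted 24 h later. ED50 and 95% confidence intervals were derived from % larvae surviving by Finney probit analysis.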

Pseudomonas aeruginosa = assay: Antimicrobial activity against Pseudomonas aeruginosa MTCC 1688 at 0.02 ml of 1 mg/ml after 24 hrs by cup plate method; format: functional; settings: MTCC 1688, 24 h, read-out: DIZ; outline: as §2
[6] = Antioxidant activity assessed as trolox equivalents of cupric reducing antioxidant capacity after 30 mins; format: functional
Outline: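 Mix of 1 ml CuCl2 (10 mM), 1 ml ethanolic neocuproine (7.5 mM), 1 ml ammonium acetate buffer (pH 7.0, 1 M), 1 ml compound or standard solution and 0.1 ml water, total 4.1 ml. A450 read after 30 min against reagent blank. TEAC = ε test/ε Trolox.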

Mus musculus [7] = assay: Acute toxicity in Swiss albino mouse assessed as gross behavioral changes up to 1500 mg/kg, po; format: organism-based; set-up: dose 1500 mg/kg, route oral; settings: in vivo; outline: as §1
Escherichia coli = assay: Antimicrobial activity against Escherichia coli ESS 2231 at 0.02 ml of 1 mg/ml after 24 hrs by cup plate method; format: functional; settings: ESS 2231, 24 h, read-out: DIZ; outline: as §2
Candida albicans = assay: Antimicrobial activity against Candida albicans MTCC 227 at 0.02 ml of 1 mg/ml after 24 hrs by cup plate method; format: functional; settings: MTCC 227, 24 h, read-out: DIZ; outline: as §2

Structure (SMILES): CC(C)c1ccc(/C=C(/NC(=O)c2ccccc2)C(=O)NC(CS)C(=O)N(C(=O)NC2CCCCC2)C2CCCCC2)cc1 (stereo unspecified)
- inhibition in vivo at 100 mg/kg (Mus musculus [1]): 58.5%
- IC50 (Brain): 92.8 µM
- IC50 [2]: 82.2 µM
- IC50 [3]: 74.7 µM
- Activity (Mus musculus [4]): Non-toxic
- zone of inhibition at 1000 µg/mL (Bacillus subtilis): 15.2 mm
- zone of inhibition at 1000 µg/mL (Staphylococcus aureus): 12.9 mm
- inhibition in vivo at 100 mg/kg (Rattus norvegicus): 28.2%
- zone of inhibition at 1000 µg/mL (Aspergillus niger): 14.4 mm
- LC50 at 24 h [5]: 16.7 µg/mL (≈ 27 µM)
- zone of inhibition at 1000 µg/mL (Pseudomonas aeruginosa): 15.4 mm
- TEAC (Trolox equivalents) [6]: 2.36
- Activity (Mus musculus [7]): Non-toxic
- zone of inhibition at 1000 µg/mL (Escherichia coli): 11.8 mm
- zone of inhibition at 1000 µg/mL (Candida albicans): 12.2 mm

Structure (SMILES): O=C(NCC(=O)N(C(=O)NC1CCCCC1)C1CCCCC1)/C(=C\c1ccc(O)cc1)NC(=O)c1ccccc1
- inhibition in vivo at 100 mg/kg (Mus musculus [1]): 27.6%
- IC50 (Brain): 65.6 µM
- IC50 [2]: 74.7 µM
- IC50 [3]: 51 µM
- Activity (Mus musculus [4]): Non-toxic
- zone of inhibition at 1000 µg/mL (Bacillus subtilis): 22.4 mm
- zone of inhibition at 1000 µg/mL (Staphylococcus aureus): 13.4 mm
- inhibition in vivo at 100 mg/kg (Rattus norvegicus): 31.5%
- zone of inhibition at 1000 µg/mL (Aspergillus niger): 12.4 mm
- LC50 at 24 h [5]: 9.1 µg/mL (≈ 16.6 µM)
- zone of inhibition at 1000 µg/mL (Pseudomonas aeruginosa): 18.5 mm
- TEAC (Trolox equivalents) [6]: 2.91
- Activity (Mus musculus [7]): Non-toxic
- zone of inhibition at 1000 µg/mL (Escherichia coli): 19.8 mm
- zone of inhibition at 1000 µg/mL (Candida albicans): 13.2 mm

Structure (SMILES): O=C(NC(CS)C(=O)N(C(=O)NC1CCCCC1)C1CCCCC1)/C(=C\c1ccccc1)NC(=O)c1ccccc1 (stereo unspecified)
- inhibition in vivo at 100 mg/kg (Mus musculus [1]): 56.8%
- IC50 (Brain): 59.5 µM
- IC50 [2]: 64.4 µM
- IC50 [3]: 44.4 µM
- Activity (Mus musculus [4]): Non-toxic
- zone of inhibition at 1000 µg/mL (Bacillus subtilis): 23.2 mm
- zone of inhibition at 1000 µg/mL (Staphylococcus aureus): 24.4 mm
- inhibition in vivo at 100 mg/kg (Rattus norvegicus): 43.4%
- zone of inhibition at 1000 µg/mL (Aspergillus niger): 18.3 mm
- LC50 at 24 h [5]: 3.53 µg/mL (≈ 6.12 µM)
- zone of inhibition at 1000 µg/mL (Pseudomonas aeruginosa): 20.6 mm
- TEAC (Trolox equivalents) [6]: 3.84
- Activity (Mus musculus [7]): Non-toxic
- zone of inhibition at 1000 µg/mL (Escherichia coli): 25.8 mm
- zone of inhibition at 1000 µg/mL (Candida albicans): 17.4 mm

Structure (SMILES): COc1ccc(/C=C(/NC(=O)c2ccccc2)C(=O)NCC(=O)N(C(=O)NC2CCCCC2)C2CCCCC2)cc1
- inhibition in vivo at 100 mg/kg (Mus musculus [1]): 39.6%
- IC50 (Brain): 108 µM
- IC50 [2]: 92.7 µM
- IC50 [3]: 92.7 µM
- Activity (Mus musculus [4]): Non-toxic
- zone of inhibition at 1000 µg/mL (Bacillus subtilis): 11.3 mm
- zone of inhibition at 1000 µg/mL (Staphylococcus aureus): 14.3 mm
- inhibition in vivo at 100 mg/kg (Rattus norvegicus): 12%
- zone of inhibition at 1000 µg/mL (Aspergillus niger): 18.8 mm
- zone of inhibition at 1000 µg/mL (Pseudomonas aeruginosa): 10.3 mm
- TEAC (Trolox equivalents) [6]: 1.24
- Activity (Mus musculus [7]): Non-toxic
- zone of inhibition at 1000 µg/mL (Escherichia coli): 15.8 mm
- zone of inhibition at 1000 µg/mL (Candida albicans): 19.6 mm

Structure (SMILES): COc1cc([C@@H]2c3cc4c(cc3[C@H](O)[C@H]3COC(=O)[C@H]23)OCO4)cc(OC)c1OC [PODOFILOX]
- LC50 at 24 h [5]: 3.77 µg/mL (≈ 9.1 µM)

Structure (SMILES): O=C(NCC(=O)N(C(=O)NC1CCCCC1)C1CCCCC1)/C(=C\c1ccc(F)cc1)NC(=O)c1ccccc1
- inhibition in vivo at 100 mg/kg (Mus musculus [1]): 22%
- IC50 (Brain): 97.2 µM
- IC50 [2]: 88.7 µM
- IC50 [3]: 88.7 µM
- Activity (Mus musculus [4]): Non-toxic
- zone of inhibition at 1000 µg/mL (Bacillus subtilis): 20.1 mm
- zone of inhibition at 1000 µg/mL (Staphylococcus aureus): 19.3 mm
- inhibition in vivo at 100 mg/kg (Rattus norvegicus): 20.6%
- zone of inhibition at 1000 µg/mL (Aspergillus niger): 20.8 mm
- zone of inhibition at 1000 µg/mL (Pseudomonas aeruginosa): 17.6 mm
- TEAC (Trolox equivalents) [6]: 1.22
- Activity (Mus musculus [7]): Non-toxic
- zone of inhibition at 1000 µg/mL (Escherichia coli): 16.5 mm
- zone of inhibition at 1000 µg/mL (Candida albicans): 19.2 mm

Structure (SMILES): Cc1ccc(/C=C(/NC(=O)c2ccccc2)C(=O)NC(CS)C(=O)N(C(=O)NC2CCCCC2)C2CCCCC2)cc1 (stereo unspecified)
- inhibition in vivo at 100 mg/kg (Mus musculus [1]): 41.2%
- IC50 (Brain): 113 µM
- IC50 [2]: 66.3 µM
- IC50 [3]: 84 µM
- Activity (Mus musculus [4]): Non-toxic
- zone of inhibition at 1000 µg/mL (Bacillus subtilis): 15.8 mm
- zone of inhibition at 1000 µg/mL (Staphylococcus aureus): 16.8 mm
- inhibition in vivo at 100 mg/kg (Rattus norvegicus): 35.5%
- zone of inhibition at 1000 µg/mL (Aspergillus niger): 15.4 mm
- zone of inhibition at 1000 µg/mL (Pseudomonas aeruginosa): 18.4 mm
- TEAC (Trolox equivalents) [6]: 2.36
- Activity (Mus musculus [7]): Non-toxic
- zone of inhibition at 1000 µg/mL (Escherichia coli): 22.7 mm
- zone of inhibition at 1000 µg/mL (Candida albicans): 14.2 mm

Structure (SMILES): O=C(NC(CS)C(=O)N(C(=O)NC1CCCCC1)C1CCCCC1)/C(=C\c1ccc(F)cc1)NC(=O)c1ccccc1 (stereo unspecified)
- inhibition in vivo at 100 mg/kg (Mus musculus [1]): 42%
- IC50 (Brain): 74.7 µM
- IC50 [2]: 51 µM
- IC50 [3]: 58.8 µM
- Activity (Mus musculus [4]): Non-toxic
- zone of inhibition at 1000 µg/mL (Bacillus subtilis): 14.5 mm
- zone of inhibition at 1000 µg/mL (Staphylococcus aureus): 11.4 mm
- inhibition in vivo at 100 mg/kg (Rattus norvegicus): 25%
- zone of inhibition at 1000 µg/mL (Aspergillus niger): 18.2 mm
- zone of inhibition at 1000 µg/mL (Pseudomonas aeruginosa): 16.6 mm
- TEAC (Trolox equivalents) [6]: 3.6
- Activity (Mus musculus [7]): Non-toxic
- zone of inhibition at 1000 µg/mL (Escherichia coli): 14.3 mm
- zone of inhibition at 1000 µg/mL (Candida albicans): 17.1 mm

Structure (SMILES): CC(C)c1ccc(/C=C(/NC(=O)c2ccccc2)C(=O)NCC(=O)N(C(=O)NC2CCCCC2)C2CCCCC2)cc1
- inhibition in vivo at 100 mg/kg (Mus musculus [1]): 47.4%
- IC50 (Brain): 60.4 µM
- IC50 [2]: 60.4 µM
- IC50 [3]: 61 µM
- Activity (Mus musculus [4]): Non-toxic
- zone of inhibition at 1000 µg/mL (Bacillus subtilis): 18.4 mm
- zone of inhibition at 1000 µg/mL (Staphylococcus aureus): 16.4 mm
- inhibition in vivo at 100 mg/kg (Rattus norvegicus): 26%
- zone of inhibition at 1000 µg/mL (Aspergillus niger): 21.2 mm
- zone of inhibition at 1000 µg/mL (Pseudomonas aeruginosa): 17.3 mm
- TEAC (Trolox equivalents) [6]: 1.19
- Activity (Mus musculus [7]): Non-toxic
- zone of inhibition at 1000 µg/mL (Escherichia coli): 18.1 mm
- zone of inhibition at 1000 µg/mL (Candida albicans): 13.1 mm

From ChEMBL document CHEMBL3232756, “Synthesis and biological evaluation of N-dehydrodipeptidyl-N,N'-dicyclohexylurea analogs” (Eur J Med Chem, 2014)
